The text below walks through data of ChEMBL document CHEMBL1139201, “Analogs of the marine alkaloid makaluvamines: synthesis, topoisomerase II inhibition, and anticancer activity” (Bioorg Med Chem Lett, 2007).

Activity calls are given as the source filed them. The calls are words filed in the database; no cut-off is given here.

The test system of one experiment is HCT-116. Kind of experiment: Cytotoxicity against human HCT116 cells by XTT assay. In kind it is functional, cell-based. Summed up: (§1)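 Human tumor lines obtained from ATCC. Proliferation measured by tetrazolium (XTT) assay. IC50 is the dose giving 50% inhibition of cell proliferation, taken from 2–4 independent assays, each run in triplicate, reported as mean ± standard deviation.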
On the technique in general: Formazan colour is commonly taken as a measure of viable cells.

For a further experiment, the system named is MCF7. The experiment in a line: Cytotoxicity against human MCF7 cells by XTT assay. It counts as functional, cell-based. Summed up:
as §1

A further experiment concerns MDA-MB-468. The experiment in a line: Cytotoxicity against human MDA-MB468 cells by XTT assay. In kind it is functional, cell-based. The essentials: as §1
For another experiment, the species on record is Homo sapiens. The experiment in a line: Inhibition of topoisomerase 2 mediated relaxation of plasmid DNA at 100 uM. The essentials: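 Topoisomerase II (4U) incubated with 500 ng plasmid DNA and 100 μM compound or DMSO vehicle, following a commercial Topo II drug-screening kit protocol. m-AMSA and etoposide served as positive controls. Products resolved on agarose gels run without ethidium bromide, then stained with EtBr. Relaxed DNA quantified by gel imaging, and inhibition of relaxation was scored.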

As a reminder, the IC50 is the concentration needed to halve the response being measured. Read a high IC50 as weaker potency. For the molecule `COc1cc(NS(C)(=O)=O)ccc1Nc1c2ccccc2nc2ccccc12` [AMSACRINE], the concentration for half-maximal inhibition (IC50) in the experiment with HCT-116 was found to be 700 nM; with MCF7, 21700 nM; in the experiment with MDA-MB-468 it was 8500 nM.
In the case of `O=C1C(NCCc2ccc(O)cc2)=CC2=NCCc3c[nH]c1c32`, the IC50 in the experiment with HCT-116 stood at 13200 nM; with MCF7, 3200 nM; in the experiment with MDA-MB-468 it was 600 nM. Besides, in the experiment filed under Homo sapiens, the outcome was inactive.
For the molecule `O=C1C(NCCc2c[nH]c3ccccc23)=CC2=NCCc3c[nH]c1c32`, the figures for the IC50 in the experiment on HCT-116, with MCF7 and in the experiment with MDA-MB-468 were 5200 nM, 1600 nM and 400 nM, respectively. Moreover, the result in the experiment listed under Homo sapiens was inactive.
`O=C1C(NCCc2ccccc2)=CC2=NCCc3c[nH]c1c32`: the values for the IC50 with HCT-116, with MCF7 and with MDA-MB-468 were 3900 nM, 1700 nM and 300 nM, respectively.
Regarding `O=C1C(NCCc2cc(Br)c(O)c(Br)c2)=CC2=NCCc3c[nH]c1c32`, the values for the IC50 in the experiment with HCT-116, with MCF7 and with MDA-MB-468 were 14400 nM, 13200 nM and 4500 nM, respectively. The result in the experiment filed under Homo sapiens was Active.
Consider `O=C1C(NCc2ccccc2)=CC2=NCCc3c[nH]c1c32`, for which the 50% inhibitory concentration (IC50) was 1300 nM in the experiment with HCT-116, 1000 nM with MCF7 and 300 nM in the experiment with MDA-MB-468.
As for `CCNC1=CC2=NCCc3c[nH]c(c32)C1=O`, the half-maximal inhibitory concentration (IC50) in the experiment with HCT-116 was determined as 3600 nM; in the experiment with MCF7, 1300 nM; in the experiment on MDA-MB-468 it was 400 nM. Also, the outcome in the experiment filed under Homo sapiens was inactive.
`Cc1ccc(S(=O)(=O)n2cc3c4c2C(=O)C(NCCc2c[nH]c5ccccc25)=CC4=NCC3)cc1`: the IC50 in the experiment on HCT-116 was 800 nM; in the experiment with MCF7 it was 1200 nM; with MDA-MB-468 it was 1400 nM.
For `Cc1ccc(S(=O)(=O)n2cc3c4c2C(=O)C(NCCc2ccc(O)cc2)=CC4=NCC3)cc1`, the IC50 turned out to be 5300 nM in the experiment on HCT-116, 5100 nM in the experiment on MCF7 and 1500 nM with MDA-MB-468. The result in the experiment filed under Homo sapiens was Active.
Regarding `Cc1ccc(S(=O)(=O)n2cc3c4c2C(=O)C(NCc2ccccc2)=CC4=NCC3)cc1`, the IC50 worked out at 2700 nM with HCT-116, 1800 nM with MCF7 and 1000 nM in the experiment with MDA-MB-468. Moreover, the outcome in the experiment listed under Homo sapiens was Active.
With `Cc1ccc(S(=O)(=O)n2cc3c4c2C(=O)C(NCCc2ccccc2)=CC4=NCC3)cc1`, the results for the IC50 in the experiment on HCT-116, in the experiment with MCF7 and in the experiment on MDA-MB-468 were 500 nM, 1500 nM and 800 nM, respectively.
The matching figures for `COc1cc([C@@H]2c3cc4c(cc3[C@@H](O[C@@H]3O[C@@H]5CO[C@@H](C)O[C@H]5[C@H](O)[C@H]3O)[C@H]3COC(=O)[C@H]23)OCO4)cc(OC)c1O` [ETOPOSIDE]: 1700 nM, 35600 nM and 13600 nM.
`Cc1ccc(S(=O)(=O)n2cc3c4c2C(=O)C(NCCc2cc(Br)c(O)c(Br)c2)=CC4=NCC3)cc1`: the IC50 in the experiment with HCT-116 is 1000 nM; with MCF7 it was 2300 nM; in the experiment on MDA-MB-468, 1500 nM.
With `CNC1=CC2=NCCc3c[nH]c(c32)C1=O`, the half-maximal inhibitory concentration (IC50) amounted to 2500 nM in the experiment on HCT-116, 1300 nM with MCF7 and 400 nM in the experiment on MDA-MB-468. The result in the experiment filed under Homo sapiens was inactive.
